Reference: ChEMBL document CHEMBL4513216, “Probing the Open Global Health Chemical Diversity Library for Multistage-Active Starting Points for Next-Generation Antimalarials” (ACS Infect Dis, 2020)

Assay: Toxicity liver stage against HepG2, at 10uM
Type: cell-based
Design: test concentration 10 uM, cell line HepG2-A16-CD81EGFP
Details: human, HepG2-A16-CD81EGFP cells; read-out: INHIBITION
Summary of the method: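 Uninfected HepG2-A16-CD81EGFP cells, 3 × 10^3 per well, 1536-well, plated on prespotted compound at 10 μM final, parasite-free screening media added to match infected plates; puromycin 10 μM positive, DMSO 0.5% negative; run in parallel with 48 h PbLuc assay at 37 °C, 5% CO2; viability by CellTiter-Glo luminescence, normalized to controls.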

## CCc1ccc(S(=O)(=O)N2CCCn3ncnc32)s1
  cytotoxicity at 10 µM: -0.908%

## Cc1nnc(CCNC(=O)c2coc(CN3CCOCC3)c2)s1
  cytotoxicity at 10 µM: -9.21%

## CCC(=O)N1CCC2(CC1)COc1ccccc1S(=O)(=O)N(C)C2
  cytotoxicity at 10 µM: -6.71%

## COc1cc(NC(=O)c2nc3ccccc3n(C)c2=O)cc(OC)c1
  cytotoxicity at 10 µM: 7.67%

## O=C1CC(c2cccc(Cl)c2)c2snc(C(=O)O)c2N1 (stereo not given)
  cytotoxicity at 10 µM: 2.91%

## Cc1nccn1Cc1nnc(C2CCCN(c3ncccn3)C2)n1C (stereo not given)
  cytotoxicity at 10 µM: -3.09%

## OC1(CN2CCC(Cc3ncccn3)CC2)CCCCC1
  cytotoxicity at 10 µM: 7.69%

## CC1CCN(CC(=O)NC(C#N)c2cnn(-c3ccccc3)c2)CC1 (stereo not given)
  cytotoxicity at 10 µM: 0.724%

## CC(C)(C)c1nc(CN2CCCC(Cn3cncn3)C2)no1 (stereo not given)
  cytotoxicity at 10 µM: -0.0792%

## CN1CCC2(COCCN(Cc3ccc4c(c3)OCO4)C2)C1 (stereo not given)
  cytotoxicity at 10 µM: -2.05%

## CCCC(=O)N1C[C@@H]2CCN(c3cnccn3)C[C@@H]2C1
  cytotoxicity at 10 µM: -1.48%

## COCCOc1ccc(C(=O)N[C@@H]2CNCCC[C@H]2O)cc1
  cytotoxicity at 10 µM: 4.67%

## Cc1cnc(CN2CC=C(c3c[nH]c4ncccc34)CC2)o1
  cytotoxicity at 10 µM: 25%

## Cc1cccc(SC2CCN(C(=O)CCCS(N)(=O)=O)CC2)c1
  cytotoxicity at 10 µM: -6.01%

## CCOc1ccccc1OC1CCN(C(=O)c2cc[nH]n2)CC1
  cytotoxicity at 10 µM: -4.53%

## CC(c1ccccc1F)N(CC(N)=O)C1CC1 (stereo not given)
  cytotoxicity at 10 µM: -46.3%

## Cc1cc(NC(=O)CN(C)C2CCCN(c3cccnn3)C2)n(C)n1 (stereo not given)
  cytotoxicity at 10 µM: -12.4%

## Cc1ccc(N2CCN(C(=O)CCc3n[nH]c(C)c3C)CC2=O)cc1
  cytotoxicity at 10 µM: 4.78%

## COc1cc(N2CCC(c3nccn3Cc3ccccc3)CC2)ncn1
  cytotoxicity at 10 µM: 5.44%

## NC(=O)C1Cn2ccnc2C2(CCN(C(=O)NC3CCCC3)CC2)O1 (stereo not given)
  cytotoxicity at 10 µM: -104%

## Cc1ccc(CNC(=O)CN2CCCCC2Cn2cncn2)s1 (stereo not given)
  cytotoxicity at 10 µM: 1.8%

## CC(=O)N1CCC2(CC1)c1ncc(-c3cccnc3)n1CCN2C
  cytotoxicity at 10 µM: -94%

## Cn1nc(C(C)(C)C)cc1NC(=O)Cn1ccccc1=O
  cytotoxicity at 10 µM: -10.5%

## CCOCCn1nc(C)cc1C(=O)N1CC[C@@](O)(COC)C(C)(C)C1
  cytotoxicity at 10 µM: -1.66%

## O=C(c1cocn1)N1C[C@@H]2CN(CC3CC3)CCO[C@@H]2C1
  cytotoxicity at 10 µM: -2.29%

## COCCCN1C(=O)CC[C@H]2CN(c3ccc(C(N)=O)cn3)CC[C@H]21
  cytotoxicity at 10 µM: 5.03%

## O=C(Cc1cccs1)NS(=O)(=O)c1cccc2cnccc12
  cytotoxicity at 10 µM: -14.6%

## O=c1c2ccc(C(F)(F)F)cc2ncn1CCCN1CCCCC1CO (stereo not given)
  cytotoxicity at 10 µM: -5.98%

## CC(Cn1cccn1)n1cnc2ccc(F)cc2c1=O (stereo not given)
  cytotoxicity at 10 µM: 0.956%

## COCC1CN(C(=O)c2cccn2C)Cc2c1cnn2CC1CC1 (stereo not given)
  cytotoxicity at 10 µM: 8.07%

## O=C(N[C@@H]1CN(Cc2ccc(F)c(F)c2)C[C@H]1O)c1cscn1
  cytotoxicity at 10 µM: -3.78%

## Cc1cnn(CC2CCCCN2Cc2nc(N)c3ccccc3n2)c1 (stereo not given)
  cytotoxicity at 10 µM: -7.21%

## CC(C)NC(=O)COc1cccc(-c2nc(C(C)C)no2)c1
  cytotoxicity at 10 µM: -5.77%

## O=C(COc1ccccc1N1CCCC1)N1CCN[C@H]2CS(=O)(=O)C[C@H]21
  cytotoxicity at 10 µM: -0.687%

## CCCc1nn(Cc2csc(CC)n2)c(=O)o1
  cytotoxicity at 10 µM: -43.1%

## Cc1nc(CN2CCOC3(CCCC3)C2)oc1C
  cytotoxicity at 10 µM: 4.56%

## CC(=O)Nc1nc(C(=O)N2CCCC2c2ccccc2C)cs1 (stereo not given)
  cytotoxicity at 10 µM: -2.27%

## Cc1cc(N2CCC3(CCC(=O)N(CC4CC4)C3)CC2)ncn1
  cytotoxicity at 10 µM: -7.8%

## COc1ccc(CN(C)[C@@H]2CN(C(=O)c3cccnc3)C[C@H]2O)cc1
  cytotoxicity at 10 µM: 10.9%

## Cc1cc(CN(CC(N)=O)CC(C)C)on1
  cytotoxicity at 10 µM: 6.36%

## CCN(CC)C(CNC(=O)c1ccnc(N(C)C)c1)c1ccsc1 (stereo not given)
  cytotoxicity at 10 µM: -149%

## CC(C)n1ncc2cc(NC(=O)N3CCC(N4CCCC4)C3)cnc21 (stereo not given)
  cytotoxicity at 10 µM: -8.58%

## CCN(CC)CCNC(=O)c1ccc(Cl)c(NS(C)(=O)=O)c1
  cytotoxicity at 10 µM: 5.53%

## CCOc1ncccc1NC(=O)c1cccs1
  cytotoxicity at 10 µM: 0.932%

## CN1CCN(C(=O)CCn2c(C(F)(F)F)cc3cccnc32)CC1
  cytotoxicity at 10 µM: -31.9%
